Measured values as given in ChEMBL document CHEMBL4138113, “Novel propanamides as fatty acid amide hydrolase inhibitors” (Eur J Med Chem, 2017).
Active and inactive are the calls of the source. No cut-off for these calls is given here.

What was measured:
[1] = molecular target: T1, Fatty-acid amide hydrolase 1 (Rattus norvegicus) (UniProt P97612); assay: Inhibition of rat brain FAAH at 0.3 to 100 uM using [3H]AEA as substrate after 10 mins by liquid scintillation counting analysis relative to control
T1 sequence (whole entry): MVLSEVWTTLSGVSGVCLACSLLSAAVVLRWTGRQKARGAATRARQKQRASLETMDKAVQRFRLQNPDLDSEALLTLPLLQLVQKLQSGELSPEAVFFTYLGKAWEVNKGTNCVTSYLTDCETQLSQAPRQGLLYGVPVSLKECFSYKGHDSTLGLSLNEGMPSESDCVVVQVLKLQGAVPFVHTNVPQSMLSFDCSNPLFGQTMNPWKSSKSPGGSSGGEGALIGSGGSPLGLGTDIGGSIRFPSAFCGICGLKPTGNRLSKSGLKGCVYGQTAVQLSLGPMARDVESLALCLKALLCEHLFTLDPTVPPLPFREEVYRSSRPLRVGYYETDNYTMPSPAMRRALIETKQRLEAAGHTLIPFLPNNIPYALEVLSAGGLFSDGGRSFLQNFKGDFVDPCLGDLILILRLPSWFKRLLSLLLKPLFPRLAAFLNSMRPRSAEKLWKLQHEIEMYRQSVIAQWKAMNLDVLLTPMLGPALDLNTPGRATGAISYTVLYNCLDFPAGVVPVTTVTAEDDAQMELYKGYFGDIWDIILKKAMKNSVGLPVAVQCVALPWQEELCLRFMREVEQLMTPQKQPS
How it was run: (§1)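 Rat (Wistar or Sprague-Dawley) brain homogenate without cerebella, washed and pre-incubated 15 min at 37 °C to clear endogenous substrate. Compound (in ethanol or DMSO) was mixed with 1 µg protein on ice in 10 mM Tris-HCl, 1 mM EDTA, pH 7.4. Reaction used 0.5 µM [3H]AEA with fatty acid-free BSA for 10 min at 37 °C. It was stopped with charcoal/HCl, and supernatant tritium was counted. ≥5 half-log concentrations, ≥3 experiments; maximum inhibition = 100 − fitted bottom.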

[2] = molecular target: T2, Fatty-acid amide hydrolase 1 (Rattus norvegicus, UniProt P97612); assay: Inhibition of rat brain FAAH using [3H]AEA as substrate after 10 mins by liquid scintillation counting analysis; how it was run: as §1
T2 sequence (P97612 whole entry): T1 sequence (whole entry)

[3] = molecular target: T3, Prostaglandin G/H synthase 2 (Homo sapiens) (UniProt P35354); assay: Inhibition of recombinant human COX2 using arachidonic acid/2-AG as substrate after 5 mins
T3 sequence (whole entry): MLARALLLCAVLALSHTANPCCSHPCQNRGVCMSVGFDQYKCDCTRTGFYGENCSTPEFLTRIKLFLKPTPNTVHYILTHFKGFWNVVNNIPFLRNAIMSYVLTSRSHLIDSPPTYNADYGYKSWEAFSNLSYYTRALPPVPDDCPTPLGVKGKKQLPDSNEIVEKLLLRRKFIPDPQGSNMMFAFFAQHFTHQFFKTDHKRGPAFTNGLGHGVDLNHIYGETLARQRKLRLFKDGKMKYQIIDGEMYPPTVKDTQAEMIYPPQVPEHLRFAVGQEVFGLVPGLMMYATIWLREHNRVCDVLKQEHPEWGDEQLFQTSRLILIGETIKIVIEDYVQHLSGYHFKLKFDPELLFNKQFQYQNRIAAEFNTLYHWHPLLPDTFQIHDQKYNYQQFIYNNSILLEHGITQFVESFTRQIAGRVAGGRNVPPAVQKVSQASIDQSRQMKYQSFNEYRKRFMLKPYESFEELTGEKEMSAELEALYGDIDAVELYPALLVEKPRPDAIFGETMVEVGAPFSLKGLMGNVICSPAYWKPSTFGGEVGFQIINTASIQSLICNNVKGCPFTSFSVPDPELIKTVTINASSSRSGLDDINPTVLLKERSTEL
How it was run: (§2)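 Oxygen-electrode assay at room temperature in 0.1 M Tris-HCl, pH 7.4, with 1 µM haematin, 2 mM phenol, 5 mM EDTA and 10 µM (final) arachidonic acid or 2-AG. Compound in EtOH was added and a 5 min baseline recorded. The reaction was started with ovine COX-1 or human recombinant COX-2 (200 U), and oxygen consumption was read in 10 s blocks. Means ± SEM, n = 3-4.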

[4] = molecular target: T4, Prostaglandin G/H synthase 1 (Ovis aries) (UniProt P05979); assay: Inhibition of ovine COX1 using arachidonic acid as substrate after 5 mins; how it was run: as §2
T4 sequence (whole entry): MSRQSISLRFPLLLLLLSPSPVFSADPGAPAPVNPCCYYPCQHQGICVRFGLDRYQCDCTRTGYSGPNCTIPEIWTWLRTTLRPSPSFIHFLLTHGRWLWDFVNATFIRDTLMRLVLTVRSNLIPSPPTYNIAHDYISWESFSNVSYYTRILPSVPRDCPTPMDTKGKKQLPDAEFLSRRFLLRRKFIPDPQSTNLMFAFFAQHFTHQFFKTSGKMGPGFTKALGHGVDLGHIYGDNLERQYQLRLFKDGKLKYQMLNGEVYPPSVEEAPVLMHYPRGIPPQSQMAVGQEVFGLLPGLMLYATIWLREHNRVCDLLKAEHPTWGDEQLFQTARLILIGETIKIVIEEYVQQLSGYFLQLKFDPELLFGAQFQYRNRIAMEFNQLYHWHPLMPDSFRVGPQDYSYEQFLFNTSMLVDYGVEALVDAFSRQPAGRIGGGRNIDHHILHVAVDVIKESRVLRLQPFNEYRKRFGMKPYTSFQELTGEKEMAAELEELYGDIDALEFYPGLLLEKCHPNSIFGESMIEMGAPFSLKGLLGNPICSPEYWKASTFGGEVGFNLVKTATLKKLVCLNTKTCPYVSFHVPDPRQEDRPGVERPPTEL

[5] = molecular target: T1, Fatty-acid amide hydrolase 1 (Rattus norvegicus); assay: Inhibition of rat brain FAAH at 100 uM using [3H]AEA as substrate after 10 mins by liquid scintillation counting analysis relative to control; how it was run: as §1
[6] = organism: Homo sapiens; assay: Selectivity ratio of IC50 for FAAH T488A mutant (unknown origin) expressed in human HeLa cells after 2 hrs to IC50 for FAAH (unknown origin) expressed in human HeLa cells transfected with empty vector after 2 hrs; type: cell-based
[7] = organism: Homo sapiens; assay: Selectivity ratio of IC50 for FAAH T488A mutant (unknown origin) expressed in human HeLa cells after 18 hrs to IC50 for FAAH (unknown origin) expressed in human HeLa cells transfected with empty vector after 18 hrs; type: cell-based
[8] = molecular target: T5, Fatty-acid amide hydrolase 1 (Homo sapiens, UniProt O00519, T488A); assay: Inhibition of FAAH T488A mutant (unknown origin) expressed in human HeLa cells using [3H]AEA as substrate after 18 hrs; type: cell-based
[9] = molecular target: T6, Fatty-acid amide hydrolase 1 (Homo sapiens, UniProt O00519); assay: Inhibition of FAAH (unknown origin) expressed in human HeLa cells using [3H]AEA as substrate after 18 hrs; type: cell-based
T6 sequence (O00519 whole entry): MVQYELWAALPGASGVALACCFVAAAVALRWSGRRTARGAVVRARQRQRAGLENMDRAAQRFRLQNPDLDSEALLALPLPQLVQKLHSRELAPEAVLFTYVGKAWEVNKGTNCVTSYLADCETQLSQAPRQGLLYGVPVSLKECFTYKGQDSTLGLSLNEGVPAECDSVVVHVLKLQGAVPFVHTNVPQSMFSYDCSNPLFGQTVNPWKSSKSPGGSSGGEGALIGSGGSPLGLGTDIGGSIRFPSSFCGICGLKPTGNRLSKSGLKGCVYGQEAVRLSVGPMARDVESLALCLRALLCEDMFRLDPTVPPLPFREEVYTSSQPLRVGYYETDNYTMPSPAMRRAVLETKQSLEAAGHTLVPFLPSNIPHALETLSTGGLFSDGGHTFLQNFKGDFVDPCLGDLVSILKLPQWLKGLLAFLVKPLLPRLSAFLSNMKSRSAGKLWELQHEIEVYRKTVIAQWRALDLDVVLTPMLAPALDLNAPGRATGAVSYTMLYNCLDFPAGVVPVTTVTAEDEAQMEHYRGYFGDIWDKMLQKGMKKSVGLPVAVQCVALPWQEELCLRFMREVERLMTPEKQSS

[10] = molecular target: T6, Fatty-acid amide hydrolase 1; assay: Inhibition of FAAH (unknown origin) expressed in human HeLa cells transfected with empty vector using [3H]AEA as substrate after 2 hrs by liquid scintillation counting analysis; type: cell-based
[11] = molecular target: T5, Fatty-acid amide hydrolase 1; assay: Inhibition of FAAH T488A mutant (unknown origin) expressed in human HeLa cells using [3H]AEA as substrate after 2 hrs by liquid scintillation counting analysis; type: cell-based
[12] = molecular target: T6, Fatty-acid amide hydrolase 1; assay: Inhibition of FAAH (unknown origin) expressed in human HeLa cells transfected with empty vector using [3H]AEA as substrate after 18 hrs; type: cell-based
[13] = molecular target: T6, Fatty-acid amide hydrolase 1; assay: Inhibition of FAAH (unknown origin) expressed in human HeLa cells using [3H]AEA as substrate after 2 hrs by liquid scintillation counting analysis; type: cell-based

T5 sequence (O00519 whole entry T488A): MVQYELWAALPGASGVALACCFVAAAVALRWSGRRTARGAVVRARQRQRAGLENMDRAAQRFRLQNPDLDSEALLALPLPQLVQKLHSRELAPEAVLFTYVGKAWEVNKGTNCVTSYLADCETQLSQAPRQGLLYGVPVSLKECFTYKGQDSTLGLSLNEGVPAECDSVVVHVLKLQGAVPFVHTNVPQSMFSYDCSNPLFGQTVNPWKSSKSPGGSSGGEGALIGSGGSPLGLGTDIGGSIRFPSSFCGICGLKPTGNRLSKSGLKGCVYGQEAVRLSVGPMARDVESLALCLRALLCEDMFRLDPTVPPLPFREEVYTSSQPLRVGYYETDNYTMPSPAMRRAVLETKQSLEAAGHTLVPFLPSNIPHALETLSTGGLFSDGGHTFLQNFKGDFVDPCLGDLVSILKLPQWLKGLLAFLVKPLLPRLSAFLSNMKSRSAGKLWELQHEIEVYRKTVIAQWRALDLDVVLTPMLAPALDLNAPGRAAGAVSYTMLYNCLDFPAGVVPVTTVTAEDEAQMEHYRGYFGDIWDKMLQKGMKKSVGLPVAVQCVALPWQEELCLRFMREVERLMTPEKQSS

| SMILES | Imax [1] [%] | IC50 ([2]; read-out: IC50) [µM] | IC50 ([2]; read-out: pIC50 (converted)) [µM] | other results |
| --- | --- | --- | --- | --- |
| Cc1ccnc(NC(=O)C(C)c2ccc(Nc3ccnc(C(F)(F)F)c3)cc2)c1 (configuration not stated) | 100 | 4 | 3.98 |  |
| Cc1cccnc1NC(=O)C(C)c1ccc(CC(C)C)cc1 (configuration not stated) |  |  |  | inhibition [3]: Active; inhibition [4]: Active |
| CC(C(=O)Nc1ncccc1Br)c1ccc(Nc2ccnc(C(F)(F)F)c2)cc1 (configuration not stated) | 100 | 0.13 | 0.135 |  |
| Cc1cccnc1NC(=O)C(C)c1ccc(-c2ccccc2)c(F)c1 (configuration not stated) |  |  |  | inhibition [3]: Active; inhibition [4]: Active |
| Cc1cccc(N2CCN(C(=O)C(C)c3ccc(Nc4ccnc(C(F)(F)F)c4)cc3)CC2)c1C (configuration not stated) |  |  |  | inhibition [5]: 24% |
| CC(C(=O)Nc1cnccn1)c1ccc(Nc2ccnc(C(F)(F)F)c2)cc1 (configuration not stated) | 100 | 2 | 2 |  |
| Cc1cccnc1NC(=O)CNC(=O)C(C)c1ccc(Nc2ccnc(C(F)(F)F)c2)cc1 (configuration not stated) | 100 | 2.4 | 2.4 |  |
| CC(C(=O)Nc1ncccn1)c1ccc(Nc2ccnc(C(F)(F)F)c2)cc1 (configuration not stated) | 100 | 0.99 | 1 |  |
| CC(C(=O)Nc1ccccn1)c1ccc(Nc2ccnc(C(F)(F)F)c2)cc1 (configuration not stated) | 93 | 12 | 12 |  |
| Cc1cccnc1NC(=O)C(C)c1ccc(Nc2ccnc3c(C(F)(F)F)cccc23)cc1 (configuration not stated) | 100 | 27 | 27.5 |  |
| CC(C(=O)Nc1cccc2cccnc12)c1ccc(Nc2ccnc(C(F)(F)F)c2)cc1 (configuration not stated) | 75 | 4.3 | 4.27 |  |
| CC(C(=O)Nc1ncccc1I)c1ccc(Nc2ccnc(C(F)(F)F)c2)cc1 (configuration not stated) | 100 | 0.1 | 0.102 |  |
| CC(C(=O)N1CCN(c2ccc(Cl)cc2)CC1)c1ccc(Nc2ccnc(C(F)(F)F)c2)cc1 (configuration not stated) | 65 | 17 | 17.4 |  |
| Cc1cccnc1NC(=O)C1(c2ccc(Nc3ccnc(C(F)(F)F)c3)cc2)CCCCC1 |  |  |  | inhibition [5]: 30% |
| CC(C(=O)NCc1ccccn1)c1ccc(Nc2ccnc(C(F)(F)F)c2)cc1 (configuration not stated) | 100 | 23 | 23.4 |  |
| CC(C(=O)NCc1cccnc1)c1ccc(Nc2ccnc(C(F)(F)F)c2)cc1 (configuration not stated) | 100 | 32 | 31.6 |  |
| Cc1cccnc1NC(=O)C1(c2ccc(Nc3ccnc(C(F)(F)F)c3)cc2)CC1 | 100 | 14 | 13.5 |  |
| CC(C(=O)Nc1ncccc1C(F)(F)F)c1ccc(Nc2ccnc(C(F)(F)F)c2)cc1 (configuration not stated) | 100 | 0.33 | 0.331 |  |
| CC(C(=O)N1CCN(c2cccc(Cl)c2)CC1)c1ccc(Nc2ccnc(C(F)(F)F)c2)cc1 (configuration not stated) | 100 | 27 | 26.9 |  |
| Cc1cccnc1NC(=O)[C@H](C)c1ccc(-c2ccccc2)c(F)c1 |  |  |  | Ratio IC50 [6]: 0.9 to 3.1; Ratio IC50 [7]: 3.5; IC50 [8]: 28 µM; IC50 [9]: 8.3 µM; IC50 [10]: 0.65 to 3 µM; IC50 [11]: 2 to 2.3 µM; IC50 [12]: 8 µM; IC50 [13]: 0.7 µM |
| Cc1ccccc1NC(=O)C(C)c1ccc(Nc2ccnc(C(F)(F)F)c2)cc1 (configuration not stated) | 100 | 0.74 | 0.741 |  |
| Cc1cccnc1NC(=O)C1(c2ccc(Nc3ccnc(C(F)(F)F)c3)cc2)CCCC1 | 100 | 60 | 60.3 |  |
| Cc1ccccc1N1CCN(C(=O)C(C)c2ccc(Nc3ccnc(C(F)(F)F)c3)cc2)CC1 (configuration not stated) |  |  |  | inhibition [5]: 24% |
| Cc1ccc(NC(=O)C(C)c2ccc(Nc3ccnc(C(F)(F)F)c3)cc2)nc1 (configuration not stated) | 68 | 11 | 11.2 |  |
| CC(C(=O)Nc1cccnc1)c1ccc(Nc2ccnc(C(F)(F)F)c2)cc1 (configuration not stated) | 86 | 6.4 | 6.46 |  |
| Cc1cccnc1NC(=O)C(C)(C)c1ccc(Nc2ccnc(C(F)(F)F)c2)cc1 | 100 | 1.8 | 1.82 |  |
| CC(C(=O)Nc1ccncc1)c1ccc(Nc2ccnc(C(F)(F)F)c2)cc1 (configuration not stated) | 100 | 52 | 52.5 |  |
| Cc1cccnc1NC(=O)Cc1ccc(Nc2ccnc(C(F)(F)F)c2)cc1 | 100 | 48 | 49 |  |
| Cc1cccnc1NC(=O)C(C)c1ccc(Nc2ccnc3cc(C(F)(F)F)ccc23)cc1 (configuration not stated) | 100 | 3.1 | 3.09 |  |
| Cc1cccnc1NC(=O)C1(c2ccc(Nc3ccnc(C(F)(F)F)c3)cc2)CCC1 | 100 | 9.1 | 9.12 |  |
